# Compound activity: PubChem BioAssay, Johns Hopkins Ion Channel Center
# Kir21 inh: Kir2.1 (mouse) channel inhibition; P35561; HEK293-Kir2.1, FluxOR thallium flux fluorescence; active compounds read low; B-score at 10 µM; 0.85% of 310,000 active;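 active means fluorescence ratio B-score at or below minus 3 SD of library scores, with starting-brightness B-score within 2 SD, cut at about -4.2 in these data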;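 further: channel flux triggered by added potassium and thallium sulfate stimulus; B-score of peak minus minimum fluorescence over baseline after thallium stimulus; more negative B-score means stronger Kir2.1 block with less thallium influx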
# Target sequence (P35561 whole entry, looked up): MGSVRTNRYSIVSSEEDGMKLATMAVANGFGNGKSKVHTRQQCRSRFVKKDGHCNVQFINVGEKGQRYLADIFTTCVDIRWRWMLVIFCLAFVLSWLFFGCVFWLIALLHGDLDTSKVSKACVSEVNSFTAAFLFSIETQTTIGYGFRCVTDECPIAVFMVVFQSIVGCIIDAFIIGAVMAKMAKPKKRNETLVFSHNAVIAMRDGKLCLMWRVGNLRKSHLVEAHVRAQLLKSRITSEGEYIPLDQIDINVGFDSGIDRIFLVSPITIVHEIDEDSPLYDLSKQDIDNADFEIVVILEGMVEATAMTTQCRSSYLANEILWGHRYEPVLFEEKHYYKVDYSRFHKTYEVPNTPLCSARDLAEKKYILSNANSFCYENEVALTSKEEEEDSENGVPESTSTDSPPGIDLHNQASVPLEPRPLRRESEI
# KCNQ1 pot: potentiates or activates the human KCNQ1 potassium channel; P51787; CHO-K1 KCNQ1, thallium flux FluxOR fluorescence; active compounds read high; B-score at 10 µM; 0.35% of 310,000 active; AID 2648;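 active means fluorescence ratio B-score, a plate-corrected score, at least three library SD, with initial intensity B-score within 5 SD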
#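 assay system = KCNQ1-transfected CHO-K1 cells | medium = assay buffer with matched DMSO | probe or stimulus = depolarizing K+/Tl+ stimulus, K2SO4 and Tl2SO4 each 12.5 mM in 5x stock | dosing = single dose | incubation = dye 90 min, compound 20 min, room temperature | detection = kinetic FluxOR fluorescence, 10 s baseline plus 110 s post-stimulus | evaluation = ratio B score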
# KCNK9 inh: human KCNK9 channel inhibition; Q9NPC2; HEK293 KCNK9, FluxOR thallium flux fluorescence; active compounds read low; B-score at 10 µM; 1.2% of 310,000 active; AID 488922;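 active means ratio B-score over 3 SD below the library mean, with starting fluorescence within 5 SD of its mean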;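 further: negative B-score means less thallium flux so channel inhibition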
# KCNK3 block: human KCNK3 channel inhibition, primary screen; B-score at 10 µM; 0.84% of 340,000 active; CHO-KCNK3 thallium flux, FluxOR fluorescence; active compounds read low; O14649; AID 602410;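 active means B-score under library mean minus 4 SD, starting fluorescence ratio at most library mean plus 5 SD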;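 further: more negative B-score means stronger inhibition of thallium flux through KCNK3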
# KCNQ1 inh: blocks the human KCNQ1 potassium channel. B-score at 10 µM. CHO-K1 KCNQ1, FluxOR thallium flux fluorescence; active compounds read high. AID 2642. 1.3% of 310,000 active;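 active means compounds whose thallium flux B-score, printed positive for inhibition, exceeds three library SD while starting fluorescence stays within three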;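 further: channel opened by potassium depolarization with thallium stimulus after 20 min compound exposure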
# hERG rescue: hERG (human) protection from proarrhythmic block | 0.51% of 310,000 active | Q12809 | activation (rescue from dofetilide block), less the hit threshold, % at 10 µM | CHO-hERG, FluxOR thallium flux, dofetilide IC70 present;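 active means activation above the mean of controls blocked by dofetilide plus 5 SD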;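 further: thallium influx through hERG after potassium depolarization seen as dye fluorescence rise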
# KCNK9 inh conf: human KCNK9 inhibitor confirmation; shares compounds with KCNK9 inh; HEK293 KCNK9 cells, FluxOR thallium flux fluorescence; inhibition, % at 10 µM; 43% of 4,900 active;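 active means thallium signal inhibited by more than 5 SD of the compound-free buffer control wells, on both duplicate plates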;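 further: 0% = assay buffer control wells without compound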
# Kir21 sel: mouse Kir2.1 off-target activity of KCNK9 modulators | shares compounds with KCNK9 inh | Kir2.1 cells, FluxOR thallium flux fluorescence | inhibition, % at 10 µM | 4% of 4,900 active;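 active means thallium signal drop more than 5 SD beyond the mean of the no-compound control wells, seen in both duplicate plates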;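 further: signal is fluorescence rise after thallium addition divided by baseline fluorescence; plate controls were assay buffer only for no effect and full block by chlorpromazine control for full effect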
# HEK293 Tl ctr: second counter-screen for KCNK9 modulators: effect in non-induced cells; AID 492997; 40% of 4,900 active; shares compounds with KCNK9 inh; inhibition, % at 10 µM; non-induced KCNK9-HEK293, FluxOR thallium flux;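 active means thallium signal drop beyond 5 SD of the untreated control mean, on both duplicate plates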;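 further: plate controls were buffer only IC0 wells for no effect and SID17386958 at its maximal inhibitory level for full effect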
# Starred values were filed as active, the others as inactive; i = inactive; · = not tested or not shown. In the library only some 3.8% were active in any assay of this set; here they are far more common.
SMILES,Kir21 inh,KCNQ1 pot,KCNK9 inh,KCNK3 block,KCNQ1 inh,hERG rescue,KCNK9 inh conf,Kir21 sel,HEK293 Tl ctr
CC(C)OC(=O)Nc1ccc(N=C(N)N[N+](=O)[O-])cc1,-0.2,i,i,i,i,-4,·,·,·
CSc1ncc(CN2CCCC(C(=O)c3cccc(Cl)c3)C2)cn1 (configuration not stated),0.14,i,i,i,i,-2,i,i,i
CC(=O)Nc1ccccc1C(=O)OCC(=O)c1ccc2ccccc2c1,2.5,i,i,i,i,-12,i,i,i
C=CCN1C(=O)C2(C(C(=O)OCC)=C(N)Oc3ccccc32)c2c1c1ccccc1oc2=O (configuration not stated),-0.97,i,i,i,i,-5,·,·,·
COc1ccc(NP(=O)(Oc2ccccc2OC)Oc2ccccc2OC)cc1,-1.3,i,i,i,i,-13,·,·,·
O=C(Cc1ccc(Cl)c(Cl)c1)NCC1(N2CCOCC2)CCCCC1,-0.26,i,i,i,i,-23,·,·,·
O=[N+]([O-])c1cc(-n2cnnn2)c(O)c([N+](=O)[O-])c1,-0.32,i,i,i,i,-13,·,·,·
CSc1ccc(CN2CCN(Cc3ccccc3Cl)CC2)cc1,-4.9*,i,i,i,i,-10,i,41%*,i
CN=C1CN(O)C(c2ccccc2)c2cc(Cl)ccc2N1 (configuration not stated),·,·,·,i,·,·,·,·,·
O=C1/C(=C\c2ccc(Cl)c(Cl)c2)N2CCC1CC2,-0.83,i,i,i,i,-9,i,i,i
CN1/C(=C\C=C2C(=O)NC(=S)NC2=O)C(C)(C)c2ccccc21,-2.1,i,i,i,i,-8,·,·,·
CCOC(=O)C1(c2ccccc2)CCN(CCC(=O)Nc2ccc(C(=O)OC)cc2)CC1,·,·,·,i,·,·,·,·,·
CCN1C[C@]2(COC(=O)c3ccccc3N)CC[C@H](OC)C34[C@@H]5C[C@H]6[C@H](OC)[C@@H]5[C@](O)(C[C@@H]6OC)[C@@](O)([C@H]13)[C@@H](OC)[C@@H]42,0.07,i,i,i,i,-8,·,·,·
FC(F)(F)c1ccc2c(c1)N(CCCN1CCN(CCCl)CC1)c1ccccc1S2,-0.52,i,i,i,i,-14,i,i,i
CCOC(=O)C1(c2ccccc2)CCN(CCC(C#N)(c2ccccc2)c2ccccc2)CC1,-0.57,i,-8.2*,i,6*,-11,40%*,i,38%*
O=C1NC2C(O)C(O)C(O)C(O)C2c2cc3c(c(O)c21)OCO3 (configuration not stated),·,·,·,i,·,·,·,·,·
COc1ccccc1CN1CCN(C(=O)COc2ccc3ccccc3c2)CC1,-6.2,i,i,i,i,-5,i,33%*,i
COc1cc(C)c(CN2CCN(c3ccccc3)CC2)cc1C,1.6,i,i,i,i,-18,i,i,i
O=[N+]([O-])O[C@H]1CO[C@H]2[C@@H]1OC[C@H]2O[N+](=O)[O-],·,·,·,i,·,·,·,·,·
CC1=C2[C@@H]3OC(=O)[C@H](C)C3CC[C@@]2(C)C=CC1=O (some centres not stated),0.51,i,i,i,i,0,·,·,·
CCOc1ccc(-c2c(C)n(-c3ccc(OCC)cc3)c3[n+]2CCCCC3)cc1,-10*,i,-10*,i,9*,-18,44%*,33%*,i
COc1ccc(CN2CCCC(C(=O)c3cccc(Cl)c3)C2)cc1 (configuration not stated),-8.8*,i,i,i,i,-9,i,32%*,i
Cc1cc(OC(C)C(=O)NCc2ccncc2)c2c3c(c(=O)oc2c1)CCCC3 (configuration not stated),-1.1,i,i,i,i,-10,·,·,·
O=C(Cn1nc(-c2ccc(Cl)cc2)ccc1=O)N1CCC2(CC1)OCCO2,-0.02,i,i,i,i,-12,·,·,·
O=C1CC=C2C3CC4N(CCC45c4cc(O)c(O)cc4N1C25)CC3=CCBr (configuration not stated),·,·,·,i,·,·,·,·,·
SMILES,Kir21 inh,KCNQ1 pot,KCNK9 inh,KCNK3 block,KCNQ1 inh,hERG rescue,KCNK9 inh conf,Kir21 sel,HEK293 Tl ctr
O=C(COc1ccccc1)c1cn(Cc2ccccc2)c2ccccc12,-3.3,i,-10*,i,i,-9,52%*,i,53%*
N#Cc1ccccc1Cn1cc(C(=O)c2cccs2)c2ccccc21,-0.55,i,-8.1*,i,i,-5,i,i,34%*
COc1ccc(O)c(CN2CCCC(C(=O)c3sccc3C)C2)c1 (configuration not stated),-2.5,i,i,i,i,-27,·,·,·
COc1ccc(CC(C)NC2CCCCCC2)cc1 (configuration not stated),-2.5,i,i,i,i,-8,·,·,·
O=C(c1ccc(Cl)cc1)C1CCCN(Cc2ccc3c(c2)OCCO3)C1 (configuration not stated),-1.4,i,i,i,i,-8,i,i,i
COc1cccc(C(=O)C2CCCN(Cc3ccc4nonc4c3)C2)c1 (configuration not stated),-0.38,i,i,i,i,-8,i,i,i
Cc1ccc(C[n+]2c(-c3ccc(C)cc3)cc(-c3ccc(C)cc3)cc2-c2ccc(C)cc2)cc1,-14*,34*,-13*,-8.7*,i,-42,61%*,81%*,38%*
CC12CCC(=O)C=C1CC(O)C1C2CCC2(C)C1CCC2(C)O (configuration not stated),·,·,·,i,·,·,·,·,·
CSc1ccc(C(=O)C2CCCN(Cc3cc4ccccc4[nH]3)C2)cc1 (configuration not stated),-2,i,i,i,i,-26,i,50%*,i
O=C(c1cc(F)ccc1F)C1CCCN(Cc2ccc3nonc3c2)C1 (configuration not stated),0.24,i,i,i,i,-5,i,i,i
O=C(Nc1ccccc1)c1cccn(Cc2ccccc2)c1=O,0.7,i,i,i,i,-11,·,·,·
